Data reported in ChEMBL document CHEMBL1165858, “Synthesis and biological evaluation of beta-chloro vinyl chalcones as inhibitors of TNF-alpha and IL-6 with antimicrobial activity” (Eur J Med Chem, 2010).
≈ marks a conversion by molar mass, not a printed value. Calls of active or inactive are those of the source. The calls are words filed in the database; no cut-off is given here.

Assays:
THP-1 [1] = test: Antiinflammatory activity in human THP1 cells assessed as inhibition of LPS-induced IL-6 secretion at 10 uM treated 30 mins before LPS challenge measured after 24 hrs by ELISA relative to control; assay type: functional
Outline: (§1)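 THP-1 cells were grown in RPMI 1640 with 10% FBS and penicillin/streptomycin, then differentiated with PMA. Compound or vehicle (0.5% DMSO) was added for 30 min at 37 °C, followed by LPS (E. coli 0127:B8, final 1 µg/mL). After 24 h at 37 °C in 5% CO2, TNF-α and IL-6 in the supernatants were quantified by ELISA. Values are the mean of n = 2.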

Escherichia coli [2] = test: Antibacterial activity against Escherichia coli NCIM 2065 after 24 hrs by disc diffusion method; assay type: functional
Outline: (§2)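 Paper disc diffusion (6.25 mm Whatman no.1 discs, dry-heat sterilized at 140 °C for 1 h) loaded with compounds at different concentrations in DMSO. Discs were placed in triplicate on nutrient agar seeded with fresh bacterial culture and incubated at 37 °C for 24 h, with solvent and growth controls. Zones of inhibition (mm) and MIC, the concentration completely inhibiting growth, were recorded.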

Aspergillus niger [3] = test: Antibacterial activity against Aspergillus niger NCIM 545 at > 100 […] after 72 hrs by disc diffusion method; assay type: functional, organism-based
Bacillus subtilis [4] = test: Antibacterial activity against Bacillus subtilis NCIM 2546 after 24 hrs by disc diffusion method; assay type: functional; outline: as §2
THP-1 [5] = test: Antiinflammatory activity in human THP1 cells assessed as inhibition of LPS-induced TNFalpha secretion at 10 uM treated 30 mins before LPS challenge measured after 24 hrs by ELISA relative to control; assay type: functional; outline: as §1
Staphylococcus aureus = test: Antibacterial activity against Staphylococcus aureus NCIM 2120 at > 100 […] after 24 hrs by disc diffusion method; assay type: functional, organism-based
Penicillium chrysogenum = test: Antibacterial activity against Penicillium chrysogenum NCIM 707 at > 100 […] after 72 hrs by disc diffusion method; assay type: functional, organism-based
Proteus vulgaris = test: Antibacterial activity against Proteus vulgaris NCIM 2813 after 24 hrs by disc diffusion method; assay type: functional; settings: for MIC: Proteus vulgaris, NCIM 2813, 24 h; outline: as §2
[6] = Cytotoxicity against […] at 10 uM; assay type: cell-based
Klebsiella pneumoniae = test: Antibacterial activity against Klebsiella pneumoniae NCIM 5082 at > 100 […] after 24 hrs by disc diffusion method; assay type: functional, organism-based
Candida albicans = test: Antibacterial activity against Candida albicans NCIM 3100 at > 100 […] after 72 hrs by disc diffusion method; assay type: functional, organism-based
Trichoderma viride = test: Antibacterial activity against Trichoderma viride TT at > 100 […] after 72 hrs by disc diffusion method; assay type: functional, organism-based
Aspergillus fumigatus = test: Antibacterial activity against Aspergillus fumigatus NCIM 902 at > 100 […] after 72 hrs by disc diffusion method; assay type: functional, organism-based
Aspergillus niger [7] = test: Antibacterial activity against Aspergillus niger NCIM 545 after 72 hrs by disc diffusion method; assay type: functional
Outline: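 Agar disc diffusion against fungi. Fungi were maintained on potato dextrose agar at (25 ± 2) °C for five days before use. Compounds were dissolved in DMSO (10 mg/mL initial solutions) and loaded on discs placed on freshly seeded plates alongside a solvent control disc. Plates were held at 4 °C for 24 h for diffusion, then incubated at 37 ± 5 °C for 72 h. Zones of inhibition (mm) and MICs were recorded.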

Bacillus subtilis [8] = test: Antibacterial activity against Bacillus subtilis NCIM 2546 at > 100 […] after 24 hrs by disc diffusion method; assay type: functional, organism-based
Escherichia coli [9] = test: Antibacterial activity against Escherichia coli NCIM 2065 at > 100 […] after 24 hrs by disc diffusion method; assay type: functional, organism-based

Row | MIC (Escherichia coli [2]; Escherichia coli, NCIM 2065, 24 h) | MIC (Aspergillus niger [3]) | MIC (Staphylococcus aureus) | MIC (Penicillium chrysogenum) | MIC (Proteus vulgaris) | MIC (Klebsiella pneumoniae) | MIC (Candida albicans) | MIC (Trichoderma viride) | MIC (Aspergillus fumigatus) | MIC (Aspergillus niger [7]; Aspergillus niger, NCIM 545, 72 h) | MIC (Bacillus subtilis [8]) | MIC (Escherichia coli [9]) | SMILES | inhibition at 10 µM (THP-1 [1]) | inhibition zone (IZ) (Escherichia coli [2]) | inhibition zone (IZ) (Bacillus subtilis [4]) | inhibition at 10 µM (THP-1 [5]) | inhibition zone (IZ) (Proteus vulgaris) | Activity [6] | inhibition zone (IZ) (Aspergillus niger [7])
1 | 50 µg/mL (≈ 132 µM) | inactive | inactive | inactive | 25 µg/mL (≈ 65.9 µM) | inactive | inactive | inactive | inactive | – | – | – | COc1cc(O)c(C(=O)/C=C/C=C(\Cl)c2cccc(Cl)c2)c(OC)c1 | 31% | 16 mm | 12 mm | 0% | 18 mm | Non-toxic | –
2 | – | – | inactive | inactive | 50 µg/mL (≈ 133 µM) | inactive | inactive | inactive | inactive | 50 µg/mL (≈ 133 µM) | inactive | inactive | COc1ccc(/C(Cl)=C/C=C/C(=O)c2c(O)cc(OC)cc2OC)cc1 | 78% | – | – | 18% | 17 mm | Non-toxic | 16 mm
